Results on 96 compounds are retold here after ChEMBL document CHEMBL4513216, “Probing the Open Global Health Chemical Diversity Library for Multistage-Active Starting Points for Next-Generation Antimalarials” (ACS Infect Dis, 2020).

The series can be described thus: Toxicity liver stage against HepG2, at 10uM. In kind it is cell-based. Also noted: test concentration 10 uM, cell line HepG2-A16-CD81EGFP. The following applies: human, HepG2-A16-CD81EGFP cells; read-out: INHIBITION
In outline: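 Uninfected HepG2-A16-CD81EGFP cells, 3 × 10^3 per well, 1536-well, plated on prespotted compound at 10 μM final, parasite-free screening media added to match infected plates; puromycin 10 μM positive, DMSO 0.5% negative; run in parallel with 48 h PbLuc assay at 37 °C, 5% CO2; viability by CellTiter-Glo luminescence, normalized to controls.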
`O=C(NC[C@H]1OC[C@@H](NCc2ccccc2)[C@@H]1O)Nc1ccccc1`: the cytotoxicity at 10 µM was 1.97%.

In the case of `COc1ccc(Nc2nc(N)c(C(C)=O)s2)cc1Cl`, the cytotoxicity at 10 µM turned out to be 0.833%. The figure for `COCCNC(=O)c1nc(NS(=O)(=O)c2ccccc2)sc1C` is 9.18%; for `Cc1nc(C(=O)N2CCN(S(C)(=O)=O)CC2)c(-c2cccc(F)c2)s1` it is 1.37%; for `O=C(Oc1ccccc1)N1CCC(CNS(=O)(=O)c2cccnc2)CC1` it is 11.1%. Next, `Cc1cc(NC(=O)Cn2cnc(-c3cccs3)cc2=O)sn1`: 0.0962%.

For the compound `COc1ncc(NS(=O)(=O)c2ccc(F)cc2F)cn1`, the cytotoxicity at 10 µM is -3.96%. Next, `O=C(C1=CCCC1)N1C[C@H](OCc2cccnc2)[C@H]2OCCC[C@H]21`: 7.86%; `Cc1nc(N2CCCC2)nc2c1CCN(C(=O)C(C)C)CC2`: 5.02%.

Take `Cc1ncsc1CN1CC[C@H]2OCC[C@@]2(C(=O)N(C)C)C1`: the cytotoxicity at 10 µM worked out at 2.93%.

As to `COCCNC(=O)Cn1c(-c2cccc(Cl)c2)nc(C)c(CCO)c1=O`, the cytotoxicity at 10 µM was -0.86%. As to `CC(O)CNc1c(NCc2ccco2)c(=O)c1=O` (stereo unspecified), the cytotoxicity at 10 µM was -3.04%. As to `O=C(NCCSCc1ccco1)c1ccc(N2CCOCC2)cc1`, the cytotoxicity at 10 µM was -0.971%. As for `Cc1nccc([C@H]2C[C@@H]3CCN(S(=O)(=O)N(C)C)C[C@H]3O2)n1`, the cytotoxicity at 10 µM is -10.8%. Next, `COCCN1C(=O)[C@]2(CC[C@@H]3CN(C(=O)NCC(C)C)C[C@@H]32)N=C1C`: -11.8%. On to `c1cc(CN2CCC[C@@H](Cn3nnc(-c4cnccn4)n3)C2)ccn1`, for which the cytotoxicity at 10 µM was -0.45%.

Turning to `O=C(c1cccnc1)N1CCc2[nH]nc(Nc3ccccc3)c2C1`, the cytotoxicity at 10 µM worked out at 6.83%.

Turning to `CN(CC1(C)COC1)C(=O)c1cc(-c2ccn(C)n2)nc2ccccc12`, the cytotoxicity at 10 µM came out at 9.81%. The figure for `CCc1ncc(CN2CCC(O)(c3ccccc3F)CC2)cn1` is -4.68%; for `CC(=O)N1CC(C)CN(Cc2ccon2)c2ccccc21` (stereo unspecified) it is 2%; for `COc1c(C2CCCN2c2ncnc3c2CCC3)c(C)nn1C` (stereo unspecified) it is 10.5%. `CC(C)CN(CC(=O)O)C(=O)c1ccc(F)cc1`: the cytotoxicity at 10 µM was -2.83%.

Regarding `COC(=O)CN(C(=O)c1ccc(Cl)o1)c1cccc(F)c1`, the cytotoxicity at 10 µM was 6.11%. Consider `Cc1ncc2c(n1)CN(c1ncnc3[nH]ccc13)CC2`, for which the cytotoxicity at 10 µM is -8.92%. Next, `CCn1cc(C(=O)N2CCCN(c3cccnn3)CC2)c2ccccc21`: -0.418%; `O=C(CCn1cccn1)NS(=O)(=O)N1CCCc2ccccc21`: 5.65%; `O=C(NCCN1CCOCC1)c1cc(-c2ccc(Cl)s2)[nH]n1`: -6.58%.

For `CCN1CCCN(c2ccc(-n3ccc(C)n3)nn2)CC1`, the cytotoxicity at 10 µM is -0.553%. Next, `O=C(c1ccc2c(c1)OCCCO2)N1CCCCC1C1OCCO1` (stereo unspecified): -0.158%; `CCN1CCN(c2ccc(F)cc2C(C)NCc2ccnn2C)CC1` (stereo unspecified): -8.33%; `Cc1n[nH]c(C2CN(C(=O)c3ccon3)CCO2)n1` (stereo unspecified): -8.27%. The figure for `Cc1ccc(CN2CCOCC2)cc1NC(=O)c1ccsc1` is 3.22%; for `COc1ccc(-n2ccc(C(=O)N(CCN(C)C)C(C)C)n2)cc1` it is -3.29%. Take `Cc1cccc(-c2nnc(C(C)NCCn3cc(C)cn3)o2)c1` (stereo unspecified): the cytotoxicity at 10 µM is -8.32%. For `Cc1ccc(CN(C(=O)c2cccc(NC(N)=O)c2)C2CC2)o1`, the cytotoxicity at 10 µM was determined as 2.69%.

Take `O=c1cc(CN2CCC(CCc3ccc(O)cc3)CC2)[nH]c(=O)[nH]1`: the cytotoxicity at 10 µM is -0.885%. `O=C(CNC(=O)C1CCCC1)NCC(O)c1ccc2ccccc2c1` (stereo unspecified): the cytotoxicity at 10 µM came out at 0.587%. The figure for `COc1ccc(C(C#N)NC(=O)Cc2ccc(F)c(F)c2)c(OC)c1` (stereo unspecified) is 21.6%. Next, `COCc1c(Cl)cccc1NC(=O)NCc1cccc(N(C)C)n1`: 0.217%; `O=C(CCN1CCSCC1c1ccccc1)N1CCOCC1` (stereo unspecified): -12.5%; `O=C(NCC(F)F)N1CCC(n2ccc(C(F)(F)F)n2)CC1`: -10.2%.

Regarding `NC(=O)CCN1CCC(C(=O)c2cc(F)ccc2F)CC1`, the cytotoxicity at 10 µM was -4.89%. The figure for `COCCn1ccc2cc(NC(C)=O)ccc21` is -12%.

Regarding `Cn1cc(-c2ncc3c(c2C(=O)O)CCN(CC2CCOC2)C3)cn1` (stereo unspecified), the cytotoxicity at 10 µM is -94.6%. Next, `CC(C)C(=O)N1CCC2(COCc3cnc(-c4cccnc4)nc32)C1` (stereo unspecified): -102%. For `NCC1Cc2cc(-c3cncc(C(=O)N4CCCCC4)n3)cc(F)c2O1` (stereo unspecified), the cytotoxicity at 10 µM is -51.8%. Next, `CC(C)Cn1cncc1CNC1CCCNC1` (stereo unspecified): -0.391%; `COc1cccc(CN2CC(=O)N(c3ccccc3C)CC2C)c1OC` (stereo unspecified): 2.24%. On to `CC(C)=CCN1CCN(C(=O)c2cc(C(C)C)on2)[C@H]2CS(=O)(=O)C[C@H]21`, for which the cytotoxicity at 10 µM is 3.54%. Take `CC(C)c1nccn1C(C)C(=O)NC1Cc2ccccc2C1` (stereo unspecified): the cytotoxicity at 10 µM is -5.03%. For `CNc1nc(C(=O)N2CCC3(CCCN(C)C3=O)C2)cs1` (stereo unspecified), the cytotoxicity at 10 µM was -8.57%. For `COc1ccc(S(=O)(=O)N[C@H]2CN(C(C)=O)C[C@@H]2C(C)C)cc1F`, the cytotoxicity at 10 µM was -0.277%. The figure for `OC1CCCN(Cc2cn(CC3CCN(C4CCSCC4)CC3)nn2)C1` (stereo unspecified) is -61%; for `CCc1cnc(C)nc1NC(CC)c1cnn(C)c1` (stereo unspecified) it is -11.7%; for `CSCc1noc(Cn2ncn3cccc3c2=O)n1` it is 4.44%. Regarding `Cc1ccc(CNC(=O)CCN2CCOC(C(F)(F)F)C2)cc1` (stereo unspecified), the cytotoxicity at 10 µM was 3.71%.

As to `O=C(O)[C@@H]1CN(C(=O)CC2CCCC2)C[C@H]1c1ccc(F)cc1`, the cytotoxicity at 10 µM is -10.2%. The figure for `CC(C(N)=O)N1CCc2onc(-c3cccc(F)c3)c2C1` (stereo unspecified) is 3.38%; for `CC(C)[C@H]1CN(CCS(C)(=O)=O)C[C@@H]1NC(=O)c1ccc(=O)[nH]c1` it is 3.06%. Next, `Cc1cnn(C2CN(Cc3nc(-c4cccnc4)no3)C2)c1`: 3.03%; `Cc1nc(CN2CCCC2c2c(C)nn(C)c2Cl)oc1C` (stereo unspecified): -3.33%; `c1ccc(-n2cc(CNCC3CCCN3c3cccnn3)nn2)cc1` (stereo unspecified): -1.47%. Next, `CC(C)c1n[nH]c(C2CN(C(=O)c3cc(C(N)=O)cs3)CCO2)n1` (stereo unspecified): 1.17%; `Cc1ncc2c(n1)CN(CC(=O)Nc1cccnc1)CC2`: 0.66%; `O=C(c1csc(-c2nnc[nH]2)n1)N1CCCCC1Cn1cccn1` (stereo unspecified): -4.49%. `Cc1cn2c(n1)CCC(NC(=O)Cn1cncn1)C2` (stereo unspecified): the cytotoxicity at 10 µM is -3.86%. Turning to `COCCOc1cccc(CNC(=O)CN2CCN(C)CC2C)c1` (stereo unspecified), the cytotoxicity at 10 µM is -4.07%.

In the case of `CC(C)c1ncncc1C(=O)N1CCN(Cc2ccsc2)CC1`, the cytotoxicity at 10 µM was -4.49%.

`CCc1nc(C2CCCN2C(=O)CCc2cscn2)no1` (stereo unspecified): the cytotoxicity at 10 µM was -3.12%. The figure for `Cc1nc(CC(=O)N2CCn3c(nnc3C(C)C)C2)cs1` is -12.3%; for `Cc1ccc(C(=O)N(C)Cc2ccc3c(c2)OCO3)c(=O)[nH]1` it is -12%. Regarding `Cc1noc(C)c1CC(=O)N1CCC(Nc2cccnn2)CC1`, the cytotoxicity at 10 µM was -15.8%. Regarding `O=C(NCCc1ccc(F)cc1)NCC(O)c1cccc(F)c1` (stereo unspecified), the cytotoxicity at 10 µM is -1.14%.

`Cc1nccn1C1CCCN(C(=O)c2cccc3c2OCO3)C1` (stereo unspecified): the cytotoxicity at 10 µM is -14.1%. Next, `c1cnnc(NCC2CN(Cc3cccc4c3OCCO4)CCO2)c1` (stereo unspecified): -9.93%; `CC(C)CN1CCC(C(=O)Nc2cc(C(F)(F)F)c[nH]c2=O)CC1`: -11.3%. As to `CC(C)(C)c1nnc(CN2CCCC2c2noc(C3CC3)n2)o1` (stereo unspecified), the cytotoxicity at 10 µM is -2.75%. Take `CCc1nc(C2CCCN2C(=O)CCc2cccs2)no1` (stereo unspecified): the cytotoxicity at 10 µM is -3.19%. Next, `CC(C)c1nc(C2CCCN2CC(=O)N2CCc3ccccc32)no1` (stereo unspecified): -5.84%; `OC(COCc1cccs1)CN1CCC(c2ccn[nH]2)CC1` (stereo unspecified): -2.66%. On to `COc1cccc(-n2c(C)cc(C(=O)O)c2C)c1`, for which the cytotoxicity at 10 µM is -8.65%. The figure for `c1cnn(CC2CN(Cc3noc(C4CC4)n3)CCO2)c1` (stereo unspecified) is -0.842%; for `CCCc1n[nH]c(C2CN(CCNS(=O)(=O)CC)CCO2)n1` (stereo unspecified) it is 2.43%.

Turning to `O=C(c1ccc2c(c1)CCCC2)N1CCOCC1c1ncon1` (stereo unspecified), the cytotoxicity at 10 µM was -7%. As to `Cc1cnn(CC2CCCCN2Cc2nnc(C3CC3)n2C)c1` (stereo unspecified), the cytotoxicity at 10 µM is 2.36%.

For the compound `Cc1nc(CN2CCOC(CN(C)c3cccnn3)C2)cs1` (stereo unspecified), the cytotoxicity at 10 µM is 0.938%. On to `CCOc1ccc(Cl)cc1C1CCCN1` (stereo unspecified), for which the cytotoxicity at 10 µM was -12.3%. Regarding `COCC1CC2(CCN(CC3CC3)CC2)CN1c1ncccn1` (stereo unspecified), the cytotoxicity at 10 µM was 14.1%. On to `O=C(c1n[nH]c2c1CCN(Cc1nccs1)C2)N1CCCC1`, for which the cytotoxicity at 10 µM was -10.7%. The figure for `CC(C)c1nc(-c2ccnc(N3CCNCC3)n2)no1` is 1.01%. Next, `Cn1cc(N2CC3(COCCN(Cc4ccsc4)C3)OCC2=O)cn1` (stereo unspecified): 3.55%.

As for `Cn1ccc(CN2CCC3(CCCN3CC3CC3)CC2)n1`, the cytotoxicity at 10 µM was -92.4%. The figure for `O=C(NCc1cccs1)[C@H]1CO[C@H]2CCN(C3CCCC3)C[C@H]2C1` is -110%. `COCCO[C@@H]1CCN(Cc2csc(C)n2)[C@H]1Cc1ccccc1`: the cytotoxicity at 10 µM worked out at 5.98%. The figure for `CC(C)NC(=O)N1C[C@@H]2C[C@H](C(=O)NCc3ccccc3)[C@H](C1)O2` is -0.594%; for `O=C(NCC1(COc2cnccn2)C[C@@H](O)[C@@H](O)C1)C1CC1` (stereo partly specified) it is 7.92%.
